Results reported in ChEMBL document CHEMBL1138351, “Small, potent, and selective diaryl phosphonate inhibitors for urokinase-type plasminogen activator with in vivo antimetastatic properties” (J Med Chem, 2007).

Key:
Rattus norvegicus [1] = assay: Toxicity in Brown Norwegian rat bearing BN472 tumor assessed as decrease in liver weight at 0.1 mg/kg, ip administered once daily after 4 days of tumor transplantation for 17 to 18 days relative to control; assay type: organism-based; set-up: dose 0.1 mg/kg, route intraperitoneal; scale not given: the % may be the effect or the level left; details: in vivo
Outline: (§1)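 Orthotopic BN472 breast tumour model in rats. Daily i.p. dosing at 0.1 or 1 mg/kg started on day 4 and ran 17–18 days, with vehicle-only i.p. controls. Side effects were assessed from body weight and the weights of several organs, compared with controls.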

[2] = Antitumor activity aganist Brown Norwegian rat bearing BN472 tumor assessed as reduction of tumor weight at 0.1 mg/kg, ip administered once daily after 4 days of tumor transplantation for 17 to 18 days relative to control; assay type: functional; set-up: scale not given: the % may be the effect or the level left; details: route intraperitoneal
Outline: (§2)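 Rats bearing orthotopic BN472 breast tumours (grown three days) were dosed i.p. daily from day 4 for 17–18 days at 0.1 or 1 mg/kg. Vehicle-only i.p. controls were included. Tumour size and tumour weight were measured at the end of the treatment period and compared with controls.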

Rattus norvegicus [3] = assay: Toxicity in Brown Norwegian rat bearing BN472 tumor assessed as effect on body weight at 1 mg/kg, ip administered once daily after 4 days of tumor transplantation for 17 to 18 days relative to control; assay type: organism-based; set-up: dose 1 mg/kg, route intraperitoneal; details: in vivo; outline: as §1
Rattus norvegicus [4] = assay: Toxicity in Brown Norwegian rat bearing BN472 tumor assessed as decrease in spleen weight at 1 mg/kg, ip administered once daily after 4 days of tumor transplantation for 17 to 18 days relative to control; assay type: organism-based; set-up: dose 1 mg/kg, route intraperitoneal; scale not given: the % may be the effect or the level left; details: in vivo; outline: as §1
[5] = Distribution coefficient, log D in octanol and phosphate buffer saline at pH 7.4; assay type: physicochemical; details: octanol/phosphate buffered saline
Outline: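 A 10 mM DMSO stock was added to a 1:1 octanol/PBS pH 7.4 mixture. Measured in duplicate.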

Prothrombin [6] = biological target: Prothrombin (Rattus norvegicus, UniProt P18292); assay: Inhibition of rat thrombin
Prothrombin [7] = biological target: Prothrombin (Mus musculus, UniProt P19221); assay: Inhibition of mouse thrombin
[8] = Stability in human plasma after 3 hrs; assay type: ADME, cell-free; details: read-out: Stability
Outline: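 Compound was added from 10 mM DMSO stock to human plasma at 200 µM final and shaken at 37 °C for up to 24 h. Aliquots were quenched in methanol and centrifuged. The supernatant was diluted with internal standard and analysed by LC/MS/MS in triplicate. Result is given as % parent compound remaining.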

[9] = Antimetastatic activity against Brown Norwegian rat bearing BN472 tumor assessed as reduction of axillary lymph node weight at 1 mg/kg, ip administered once daily after 4 days of tumor transplantation for 17 to 18 days relative to control; assay type: functional; set-up: scale not given: the % may be the effect or the level left; details: route intraperitoneal
Outline: (§3)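 BN472 breast tumours implanted orthotopically in rats and left to grow three days. From day 4, compounds were given i.p. daily for 17–18 days at 0.1 or 1 mg/kg. Controls received vehicle i.p. only. Lung foci were counted and axillary lymph nodes weighed at the end of treatment. Groups were compared with control at an unadjusted significance level of P 0.05.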

Rattus norvegicus [10] = assay: Toxicity in Brown Norwegian rat bearing BN472 tumor assessed as decrease in spleen weight at 0.1 mg/kg, ip administered once daily after 4 days of tumor transplantation for 17 to 18 days relative to control; assay type: organism-based; set-up: dose 0.1 mg/kg, route intraperitoneal; scale not given: the % may be the effect or the level left; details: in vivo; outline: as §1
[11] = Chemical stability assessed as half life of hydrolysis at pH 8.8; assay type: physicochemical; details: buffer
[12] = biological target: Urokinase-type plasminogen activator (Rattus norvegicus, UniProt P29598); assay: Inhibition of rat uPA
Sequence of Urokinase-type plasminogen activator (Rattus norvegicus, UniProt P29598) (P29598 20-177 limits assumed): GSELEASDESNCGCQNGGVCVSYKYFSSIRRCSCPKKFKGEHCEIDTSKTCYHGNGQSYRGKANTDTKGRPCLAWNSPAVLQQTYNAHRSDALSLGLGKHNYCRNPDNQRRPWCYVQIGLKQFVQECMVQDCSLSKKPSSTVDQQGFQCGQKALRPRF
Sequence of Urokinase-type plasminogen activator (Rattus norvegicus, UniProt P29598) (P29598 179-432 limits assumed): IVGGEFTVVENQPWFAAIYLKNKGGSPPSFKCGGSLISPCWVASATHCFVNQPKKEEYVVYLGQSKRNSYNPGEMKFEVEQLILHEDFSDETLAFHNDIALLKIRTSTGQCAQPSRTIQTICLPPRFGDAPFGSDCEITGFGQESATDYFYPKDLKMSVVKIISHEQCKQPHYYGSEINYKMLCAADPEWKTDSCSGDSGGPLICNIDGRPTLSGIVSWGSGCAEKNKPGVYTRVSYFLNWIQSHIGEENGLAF

Rattus norvegicus [13] = assay: Toxicity in Brown Norwegian rat bearing BN472 tumor assessed as decrease in liver weight at 1 mg/kg, ip administered once daily after 4 days of tumor transplantation for 17 to 18 days relative to control; assay type: organism-based; set-up: dose 1 mg/kg, route intraperitoneal; scale not given: the % may be the effect or the level left; details: in vivo; outline: as §1
Rattus norvegicus [14] = assay: Toxicity in Brown Norwegian rat bearing BN472 tumor assessed as increase in kidney weight at 0.1 mg/kg, ip administered once daily after 4 days of tumor transplantation for 17 to 18 days relative to control; assay type: organism-based; set-up: dose 0.1 mg/kg, route intraperitoneal; details: in vivo; outline: as §1
Rattus norvegicus [15] = assay: Toxicity in Brown Norwegian rat bearing BN472 tumor assessed as increase in lung weight at 0.1 mg/kg, ip administered once daily after 4 days of tumor transplantation for 17 to 18 days relative to control; assay type: organism-based; set-up: dose 0.1 mg/kg, route intraperitoneal; details: in vivo; outline: as §1
Rattus norvegicus [16] = assay: Toxicity in Brown Norwegian rat bearing BN472 tumor assessed as increase in kidney weight at 1 mg/kg, ip administered once daily after 4 days of tumor transplantation for 17 to 18 days relative to control; assay type: organism-based; set-up: dose 1 mg/kg, route intraperitoneal; details: in vivo; outline: as §1
Plasminogen [17] = biological target: Plasminogen (Rattus norvegicus, UniProt Q01177); assay: Inhibition of rat plasmin
Sequence of Plasminogen (Rattus norvegicus, UniProt Q01177) (Q01177 97-581 limits assumed): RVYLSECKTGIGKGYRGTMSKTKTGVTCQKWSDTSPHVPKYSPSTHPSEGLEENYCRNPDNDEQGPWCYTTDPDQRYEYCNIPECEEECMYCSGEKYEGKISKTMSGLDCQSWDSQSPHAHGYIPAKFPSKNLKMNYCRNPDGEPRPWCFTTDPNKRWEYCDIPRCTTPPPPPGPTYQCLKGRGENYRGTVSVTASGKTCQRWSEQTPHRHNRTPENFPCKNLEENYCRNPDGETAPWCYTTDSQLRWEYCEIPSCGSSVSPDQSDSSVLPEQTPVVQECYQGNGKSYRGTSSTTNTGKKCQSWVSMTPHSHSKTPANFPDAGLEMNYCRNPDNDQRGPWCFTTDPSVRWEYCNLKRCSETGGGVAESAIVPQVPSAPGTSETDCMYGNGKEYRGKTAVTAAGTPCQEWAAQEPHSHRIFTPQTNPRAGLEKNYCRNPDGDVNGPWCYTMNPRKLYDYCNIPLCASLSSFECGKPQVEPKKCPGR
Sequence of Plasminogen (Rattus norvegicus, UniProt Q01177) (Q01177 582-812 limits assumed): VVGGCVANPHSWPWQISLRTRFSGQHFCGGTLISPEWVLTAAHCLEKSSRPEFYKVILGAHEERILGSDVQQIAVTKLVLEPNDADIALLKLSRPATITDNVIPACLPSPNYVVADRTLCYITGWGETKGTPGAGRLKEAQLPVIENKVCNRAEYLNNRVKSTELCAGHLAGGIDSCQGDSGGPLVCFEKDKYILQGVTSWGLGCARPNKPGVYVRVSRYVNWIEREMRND

[18] = biological target: Urokinase-type plasminogen activator (Homo sapiens, UniProt P00749)
[19] = Chemical stability assessed as half life of hydrolysis at pH 1; assay type: physicochemical; details: buffer
[20] = Chemical stability assessed as half life of hydrolysis at pH 7.4; assay type: physicochemical; details: buffer
Prothrombin [21] = biological target: Prothrombin (Homo sapiens, UniProt P00734); assay: Inhibition of human thrombin
Outline: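 Human plasma thrombin was assayed at 37 °C in Tris pH 8.3. […] Initial rate was read at 405 nm, in duplicate. IC50 was obtained from a four-parameter logistic fit.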

[22] = Antimetastatic activity against Brown Norwegian rat bearing BN472 tumor assessed as reduction of interpectoral lymph node weight at 0.1 mg/kg, ip administered once daily after 4 days of tumor transplantation for 17 to 18 days relative to control; assay type: functional; set-up: scale not given: the % may be the effect or the level left; details: route intraperitoneal
[23] = Chemical stability assessed as half life of hydrolysis at pH 4; assay type: physicochemical; details: buffer
Plasminogen [24] = biological target: Plasminogen (Mus musculus, UniProt P20918); assay: Inhibition of mouse plasmin
Sequence of Plasminogen (Mus musculus, UniProt P20918) (P20918 98-581 limits assumed): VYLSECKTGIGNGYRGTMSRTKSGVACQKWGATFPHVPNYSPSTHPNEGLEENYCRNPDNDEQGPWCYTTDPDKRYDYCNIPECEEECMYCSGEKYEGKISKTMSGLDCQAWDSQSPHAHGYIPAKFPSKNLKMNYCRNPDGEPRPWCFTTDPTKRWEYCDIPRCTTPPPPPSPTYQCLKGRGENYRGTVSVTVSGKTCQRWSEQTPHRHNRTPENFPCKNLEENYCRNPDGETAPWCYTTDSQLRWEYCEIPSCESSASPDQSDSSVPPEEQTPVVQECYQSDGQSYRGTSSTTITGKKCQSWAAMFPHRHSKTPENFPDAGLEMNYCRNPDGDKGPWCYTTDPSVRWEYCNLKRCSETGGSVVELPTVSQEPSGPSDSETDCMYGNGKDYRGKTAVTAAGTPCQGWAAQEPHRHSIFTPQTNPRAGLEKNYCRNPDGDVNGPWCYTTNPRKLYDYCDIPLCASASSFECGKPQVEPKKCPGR
Sequence of Plasminogen (Mus musculus, UniProt P20918) (P20918 582-812 limits assumed): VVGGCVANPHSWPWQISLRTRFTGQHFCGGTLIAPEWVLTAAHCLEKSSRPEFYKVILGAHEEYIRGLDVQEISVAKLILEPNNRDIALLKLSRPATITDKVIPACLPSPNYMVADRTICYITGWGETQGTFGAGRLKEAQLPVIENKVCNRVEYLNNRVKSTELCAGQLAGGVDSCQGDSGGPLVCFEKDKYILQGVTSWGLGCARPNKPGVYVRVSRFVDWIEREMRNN

Plasminogen [25] = biological target: Plasminogen (Homo sapiens, UniProt P00747); assay: Inhibition of human plasmin
Sequence of Plasminogen (Homo sapiens, UniProt P00747) (P00747 97-580 limits assumed): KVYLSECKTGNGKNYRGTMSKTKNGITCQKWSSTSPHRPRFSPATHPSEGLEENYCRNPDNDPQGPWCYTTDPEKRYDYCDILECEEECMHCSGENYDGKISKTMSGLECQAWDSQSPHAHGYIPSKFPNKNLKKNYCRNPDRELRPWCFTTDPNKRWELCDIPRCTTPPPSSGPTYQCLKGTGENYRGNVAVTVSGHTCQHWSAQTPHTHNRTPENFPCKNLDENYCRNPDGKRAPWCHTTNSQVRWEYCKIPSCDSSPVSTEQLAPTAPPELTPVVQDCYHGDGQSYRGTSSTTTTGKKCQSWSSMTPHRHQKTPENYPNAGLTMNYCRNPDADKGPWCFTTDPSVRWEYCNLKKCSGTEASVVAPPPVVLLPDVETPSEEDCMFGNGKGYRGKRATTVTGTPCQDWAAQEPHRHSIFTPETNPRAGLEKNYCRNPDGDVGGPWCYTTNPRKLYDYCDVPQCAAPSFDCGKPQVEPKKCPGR
Sequence of Plasminogen (Homo sapiens, UniProt P00747) (P00747 581-810 limits assumed): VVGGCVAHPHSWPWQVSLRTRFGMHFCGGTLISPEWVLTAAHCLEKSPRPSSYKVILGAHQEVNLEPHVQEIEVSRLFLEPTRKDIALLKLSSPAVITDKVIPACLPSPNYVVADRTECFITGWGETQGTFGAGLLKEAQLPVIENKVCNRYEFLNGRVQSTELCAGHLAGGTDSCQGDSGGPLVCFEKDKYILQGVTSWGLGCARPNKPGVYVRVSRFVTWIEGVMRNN
Outline: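 Plasmin from human plasma at about 5 mU was preincubated with inhibitor (0–250 µM final) for 15 min at 37 °C. Substrate was S-2366 at 580 µM in Tris pH 7.4. Initial rate was read at 405 nm, in duplicate. IC50 came from a four-parameter logistic fit.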

[26] = Apparent solubility in phosphate buffered saline at pH 7.4 after 2 hrs; assay type: ADME
Outline: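 Compounds were serially diluted from 10 mM DMSO stock into PBS pH 7.4 (2% DMSO final), giving 1–200 µM final at eight concentrations, in duplicate. Incubation was 2 h at 37 °C. Solubility was taken as the onset of increased absorbance at 620 nm.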

Rattus norvegicus [27] = assay: Toxicity in Brown Norwegian rat bearing BN472 tumor assessed as effect on body weight at 0.1 mg/kg, ip administered once daily after 4 days of tumor transplantation for 17 to 18 days relative to control; assay type: organism-based; set-up: dose 0.1 mg/kg, route intraperitoneal; details: in vivo; outline: as §1
[28] = Antimetastatic activity against Brown Norwegian rat bearing BN472 tumor assessed as reduction of axillary lymph node weight at 0.1 mg/kg, ip administered once daily after 4 days of tumor transplantation for 17 to 18 days relative to control; assay type: functional; set-up: scale not given: the % may be the effect or the level left; details: route intraperitoneal; outline: as §3
Rattus norvegicus [29] = assay: Toxicity in Brown Norwegian rat bearing BN472 tumor assessed as increase in uterus weight at 1 mg/kg, ip administered once daily after 4 days of tumor transplantation for 17 to 18 days relative to control; assay type: organism-based; set-up: dose 1 mg/kg, route intraperitoneal; details: in vivo; outline: as §1
[30] = Antimetastatic activity against Brown Norwegian rat bearing BN472 tumor assessed as decrease in number of lung foci at 0.1 mg/kg, ip administered once daily after 4 days of tumor transplantation for 17 to 18 days relative to control; assay type: functional; set-up: scale not given: the % may be the effect or the level left; details: route intraperitoneal; outline: as §3
[31] = Antimetastatic activity against Brown Norwegian rat bearing BN472 tumor assessed as decrease in number of lung foci at 1 mg/kg, ip administered once daily after 4 days of tumor transplantation for 17 to 18 days relative to control; assay type: functional; set-up: scale not given: the % may be the effect or the level left; details: route intraperitoneal; outline: as §3
[32] = Antitumor activity against Brown Norwegian rat bearing BN472 tumor assessed as reduction of tumor weight at 1 mg/kg, ip administered once daily after 4 days of tumor transplantation for 17 to 18 days relative to control; assay type: functional; set-up: scale not given: the % may be the effect or the level left; details: route intraperitoneal; outline: as §2
[33] = biological target: Urokinase-type plasminogen activator (Mus musculus, UniProt P06869); assay: Inhibition of mouse uPA
Sequence of Urokinase-type plasminogen activator (Mus musculus, UniProt P06869) (P06869 21-178 limits assumed): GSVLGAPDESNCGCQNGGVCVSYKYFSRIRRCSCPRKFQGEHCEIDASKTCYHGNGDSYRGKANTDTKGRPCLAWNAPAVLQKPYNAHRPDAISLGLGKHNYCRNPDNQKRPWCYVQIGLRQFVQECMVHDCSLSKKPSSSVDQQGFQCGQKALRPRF
Sequence of Urokinase-type plasminogen activator (Mus musculus, UniProt P06869) (P06869 180-433 limits assumed): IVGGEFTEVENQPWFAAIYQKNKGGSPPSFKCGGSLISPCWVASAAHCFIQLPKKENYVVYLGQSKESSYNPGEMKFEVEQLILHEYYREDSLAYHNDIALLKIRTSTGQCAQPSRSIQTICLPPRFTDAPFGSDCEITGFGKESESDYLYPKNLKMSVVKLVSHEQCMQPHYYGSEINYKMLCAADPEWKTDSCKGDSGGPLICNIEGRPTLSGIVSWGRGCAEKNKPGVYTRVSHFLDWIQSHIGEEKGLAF

Rattus norvegicus [34] = assay: Toxicity in Brown Norwegian rat bearing BN472 tumor assessed as decrease in adrenal weight at 0.1 mg/kg, ip administered once daily after 4 days of tumor transplantation for 17 to 18 days relative to control; assay type: organism-based; set-up: dose 0.1 mg/kg, route intraperitoneal; scale not given: the % may be the effect or the level left; details: in vivo; outline: as §1
[35] = Antimetastatic activity against Brown Norwegian rat bearing BN472 tumor assessed as reduction of interpectoral lymph node weight at 1 mg/kg, ip administered once daily after 4 days of tumor transplantation for 17 to 18 days relative to control; assay type: functional; set-up: scale not given: the % may be the effect or the level left; details: route intraperitoneal
[36] = Antitumor activity aganist Brown Norwegian rat bearing BN472 tumor assessed as reduction of tumor size at 0.1 mg/kg, ip administered once daily after 4 days of tumor transplantation for 17 to 18 days relative to control; assay type: functional; set-up: scale not given: the % may be the effect or the level left; details: route intraperitoneal; outline: as §2
[37] = Antitumor activity against Brown Norwegian rat bearing BN472 tumor assessed as reduction of tumor size at 1 mg/kg, ip administered once daily after 4 days of tumor transplantation for 17 to 18 days relative to control; assay type: functional; set-up: scale not given: the % may be the effect or the level left; details: route intraperitoneal; outline: as §2
Rattus norvegicus [38] = assay: Toxicity in Brown Norwegian rat bearing BN472 tumor assessed as increase in uterus weight at 0.1 mg/kg, ip administered once daily after 4 days of tumor transplantation for 17 to 18 days relative to control; assay type: organism-based; set-up: dose 0.1 mg/kg, route intraperitoneal; details: in vivo; outline: as §1

Q: For `COC(=O)NC(Cc1ccc(NC(=N)N)cc1)P(=O)(Oc1ccccc1)Oc1ccccc1` (stereo not drawn), which Activity (Rattus norvegicus [1]) is on record?
A: Its Activity is 2%.

Q: And the Activity [2]?
A: The Activity was 27%.

Q: What about the Activity (Rattus norvegicus [3]) of the same compound?
A: The Activity was 169.5 g.

Q: And the Activity (Rattus norvegicus [4])?
A: Its Activity is 12%.

Q: And the logD [5]?
A: The logD was 1.1.

Q: What about the IC50 (Prothrombin [6]) of the same compound?
A: Its IC50 is over 100 µM.

Q: And the IC50 (Prothrombin [7])?
A: The IC50 was 42 µM.

Q: And the remaining at 3 h [8]?
A: Its remaining at 3 h is 63%.

Q: And the Activity [9]?
A: The Activity was 61%.

Q: And the Activity (Rattus norvegicus [10])?
A: The Activity was 17%.

Q: What about the half-life [11] of the same compound?
A: The half-life was 6 h.

Q: And the IC50 [12]?
A: Its IC50 is 0.0195 µM.

Q: What about the Activity (Rattus norvegicus [13]) of the same compound?
A: The Activity was 3%.

Q: And the Activity (Rattus norvegicus [14])?
A: Its Activity is 3%.

Q: And the Activity (Rattus norvegicus [15])?
A: Its Activity is 3%.

Q: And the Activity (Rattus norvegicus [16])?
A: The Activity was 8%.

Q: And the IC50 (Plasminogen [17])?
A: The IC50 was 15 µM.

Q: And the Kapp [18]?
A: Its Kapp is 62000 M⁻¹ s⁻¹.

Q: And the half-life [19]?
A: The half-life was over 336 h.

Q: What about the half-life [20] of the same compound?
A: The half-life was 120 h.

Q: And the IC50 (Prothrombin [21])?
A: Its IC50 is 17 µM.

Q: And the Activity [22]?
A: The Activity was 10%.

Q: And the half-life [23]?
A: Its half-life is over 336 h.

Q: What about the IC50 (Plasminogen [24]) of the same compound?
A: Its IC50 is 25 µM.

Q: And the IC50 (Plasminogen [25])?
A: Its IC50 is 13 µM.

Q: What about the solubility at 2 h [26] of the same compound?
A: The solubility at 2 h was over 200 µM.

Q: What about the Activity (Rattus norvegicus [27]) of the same compound?
A: The Activity was 168.5 g.

Q: What about the Activity [28] of the same compound?
A: Its Activity is 46%.

Q: And the Activity (Rattus norvegicus [29])?
A: Its Activity is 36%.

Q: And the Activity [30]?
A: The Activity was 29%.

Q: What about the Activity [31] of the same compound?
A: Its Activity is 61%.

Q: And the Activity [32]?
A: The Activity was 9%.

Q: And the IC50 [33]?
A: The IC50 was 0.032 µM.

Q: And the Activity (Rattus norvegicus [34])?
A: The Activity was 3%.

Q: What about the Activity [35] of the same compound?
A: Its Activity is 8%.

Q: What about the Activity [36] of the same compound?
A: The Activity was 17%.

Q: What about the Activity [37] of the same compound?
A: The Activity was 11%.

Q: And the Activity (Rattus norvegicus [38])?
A: Its Activity is 30%.
